Results from ChEMBL document CHEMBL1932940, “Xanthohumol induces apoptosis in human malignant glioblastoma cells by increasing reactive oxygen species and activating MAPK pathways” (J Nat Prod, 2011).
Active and inactive are the calls of the source. The rule behind the calls is not given here.

Experiments:
U-87 MG [1] = assay: Induction of cell cycle arrest in human U87MG cells assessed as accumulation at G0/G1 phase at 1 to 20 uM after 48 hrs by flow cytometric analysis; format: functional, cell-based; conditions: U-87MG ATCC
Procedure, shortened: (§1)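 2 × 10^5 cells per dish exposed 48 h (1−20 μM per legend); harvested, fixed in cold 70% ethanol at −20 °C, stained with propidium iodide plus RNase A (100 U/mL) 30 min at room temperature; percentage in G1, S, G2/M by flow cytometry. Three experiments in triplicate.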

[2] = Cytotoxicity against normal human astrocytes assessed as decrease in cell viability after 48 hrs by MTT assay; format: cell-based; conditions: astrocyte
Procedure, shortened: (§2)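 Cells (T98G, U87-MG, NHA; 3 × 10^4 per well) plated, next day exposed to serial dilutions (1−50 μM) for 48 h at 37 °C, 5% CO2. MTT (5 mg/mL) added for 3 h; crystals solubilized in 50% DMF/20% SDS pH 4.5; OD at 620 nm. Viability = % of DMSO (0.1% final) controls. Means ± SEM, three experiments in triplicate.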

U-87 MG [3] = assay: Induction of apoptosis in human U87MG cells at 1 to 50 uM after 48 hrs by propidium iodide staining based flow cytometric analysis; format: functional, cell-based; conditions: U-87MG ATCC
Procedure, shortened: (§3)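 Cells treated 1−50 μM for 24 or 48 h, washed in PBS, resuspended in 0.1% sodium citrate, 0.1% Triton X-100, 50 μg/mL propidium iodide, 30 min at 4 °C in dark. Nuclei analyzed by flow cytometry, DNA on log scale, debris gated out; percent hypodiploid (sub-G1) nuclei reported. Three experiments in triplicate.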

T98G [4] = assay: Induction of cell cycle arrest in human T98G cells assessed as accumulation at G0/G1 phase at 1 to 20 uM after 48 hrs by flow cytometric analysis; format: functional, cell-based; procedure, shortened: as §1
T98G [5] = assay: Induction of cell cycle arrest in human T98G cells assessed as accumulation at G2/M phase at 1 to 20 uM after 48 hrs by flow cytometric analysis; format: functional, cell-based; procedure, shortened: as §1
T98G [6] = assay: Induction of apoptosis in human T98G cells at 1 to 50 uM after 48 hrs by propidium iodide staining based flow cytometric analysis; format: functional, cell-based; procedure, shortened: as §3
U-87 MG [7] = assay: Induction of cell cycle arrest in human U87MG cells assessed as accumulation at S phase at 1 to 20 uM after 48 hrs by flow cytometric analysis; format: functional, cell-based; conditions: U-87MG ATCC; procedure, shortened: as §1
U-87 MG [8] = assay: Induction of cell cycle arrest in human U87MG cells assessed as accumulation at G2/M phase at 1 to 20 uM after 48 hrs by flow cytometric analysis; format: functional, cell-based; conditions: U-87MG ATCC; procedure, shortened: as §1
T98G [9] = assay: Anticancer activity against human T98G cells assessed as decrease in cell viability at 50 uM after 48 hrs by MTT assay; format: functional; procedure, shortened: as §2
U-87MG ATCC = assay: Anticancer activity against human U87MG cells assessed as decrease in cell viability at 50 uM after 48 hrs by MTT assay; format: functional, cell-based; procedure, shortened: as §2
T98G [10] = assay: Induction of cell cycle arrest in human T98G cells assessed as accumulation at S phase at 1 to 20 uM after 48 hrs by flow cytometric analysis; format: functional, cell-based; procedure, shortened: as §1

In the case of CC(C)=CCC1C(=O)C(C(=O)CC(C)C)=C(O)C(O)(CC=C(C)C)C1=O (stereo unspecified) [HUMULONE], the Activity (U-87 MG [1]) is reported as “inactive”, the Activity [2] is reported as “Non-toxic” and the Activity (U-87 MG [3]) is reported as “inactive”. The Activity (T98G [4]) was “inactive”, the Activity (T98G [5]) was “inactive” and the Activity (T98G [6]) was “inactive”. The Activity (U-87 MG [7]) was “inactive”, the Activity (U-87 MG [8]) was “inactive” and the Activity (T98G [9]) was “inactive”. For the same compound, the Activity (U-87MG ATCC) was “inactive” and the Activity (T98G [10]) was “inactive”.
